Source: PubChem
LEDGF integ inh – blocks HIV-1 LEDGF/p75-dependent DNA integration; TR-FRET IN-LEDGF/p75 DNA integration, Eu/Cy5; inhibition, % at 3.7 µM; 0.64% of 370,000 active; AID 743269;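 active = inhibition above the screen-wide mean plus 3 SD, cut at about 13% in these data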;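 note: signal is the Cy5 over europium emission ratio at 671 and 618 nm; 0% = plate median of compound wells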
HTRA1 inh – inhibitors of human serine peptidase HTRA1 | Q92743 | recombinant HTRA1, FP-rhodamine activity-based probe, fluorescence polarization | inhibition, % at 5.96 µM | 0.5% of 340,000 active | AID 504803; in the data active = inhibition above about 36%;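 note: 0% = enzyme with DMSO and 100% = wells lacking enzyme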
TDP2 absorb – TDP2 (human) inhibition, absorbance primary screen; inhibition, % at 12.8 µM; recombinant TDP2, T5PNP hydrolysis, p-nitrophenol absorbance 415 nm; 0.34% of 370,000 active; O95551;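 active = inhibition above the mean of all tested compounds plus 3 SD, set per campaign, cut at about 25% in these data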;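 note: 0% = DMSO with enzyme and 100% = buffer with substrate but no TDP2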
Target sequence (O95551 whole entry, looked up): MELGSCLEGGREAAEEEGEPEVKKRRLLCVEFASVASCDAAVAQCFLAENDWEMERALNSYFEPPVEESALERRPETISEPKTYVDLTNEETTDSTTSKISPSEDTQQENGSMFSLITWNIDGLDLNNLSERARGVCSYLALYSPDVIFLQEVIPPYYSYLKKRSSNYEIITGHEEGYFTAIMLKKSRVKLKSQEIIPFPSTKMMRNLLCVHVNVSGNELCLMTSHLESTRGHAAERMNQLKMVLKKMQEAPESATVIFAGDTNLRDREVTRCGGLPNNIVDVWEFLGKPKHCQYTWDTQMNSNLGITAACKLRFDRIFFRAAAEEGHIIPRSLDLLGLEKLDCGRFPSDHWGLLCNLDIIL
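System: recombinant human TDP2 / Amount: 120 nM TDP2 per well / Also added: 5 mM T5PNP chromogenic substrate / Doses: 12.8 µM single point, 1% DMSO / Incubation: 2 h at 37 °C / Detection: p-Nitrophenol epi absorbance / Evaluation: % inhibition relative to enzyme-containing and enzyme-free wells / Repeats: singlicate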
TCR-CD3 inh – blocks the human TCR-CD3 interaction; TAMRA-labeled TCR probe fluorescence, biochemical; inhibition, % at 9.4 µM; 0.37% of 360,000 active; in the data active = inhibition above about 19%;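 note: recombinant mutant TCR 2C K166C tagged with TAMRA read by polarization; 0% = receptor in buffer alone and 100% = receptor with positive control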
SIAE inh – inhibitors of human sialic acid acetylesterase SIAE; SIAE FP-Rh probe binding, fluorescence polarization; inhibition, % at 9.66 µM; 0.69% of 370,000 active;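 active = inhibition above a cutoff: mean of compounds within the control limits plus 3 SD of those, cut at about 17% in these data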;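 note: 0% = plate median of compound wells and 100% = probe without SIAE protein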
mABHD4 FP – inhibitors of mouse ABHD4; Q8VD66; purified mABHD4, FP-Rh probe fluorescence polarization; inhibition, % at 8.92 µM; 0.54% of 370,000 active;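 active = inhibition exceeding the mean over every tested compound plus 3 SD, cut at about 30% in these data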;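 note: 0% = plate median of compound wells and 100% = S159A mutant with DMSO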
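System: mouse ABHD4 enzyme, wild type / Medium: HEPES pH 7.0, NaCl, Pluronic buffer / Reagent: FP-Rh activity-based fluorescent probe / Control set: S159A mutant high control, sample median low control / Detection: fluorescence polarization with parallel and perpendicular emission, 525/598 nm / Schedule: 45 min + 60 min at 25 °C / Compound dosing: 8.92 µM, single dose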
SIAE inh conf – confirmation of human SIAE inhibitors. shares compounds with SIAE inh. SIAE FP-Rh activity-based probe, fluorescence polarization. inhibition, % at 9.66 µM. 13% of 2,300 active. AID 1117263;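 active = mean inhibition of the replicates above the hit cutoff set in the primary screen, cut at about 17% in these data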;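 note: 0% = SIAE with DMSO and probe and 100% = probe without SIAE; inhibitors lower polarization as more probe stays unbound to SIAE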
Starred values were filed as active, the others as inactive; . = not tested or not shown. Shown are actives, neighbours in structure and some others; about 2.2% of the full set was active somewhere.

SMILES | LEDGF integ inh | HTRA1 inh | TDP2 absorb | TCR-CD3 inh | SIAE inh | mABHD4 FP | SIAE inh conf
CS(=O)(=O)N(CC(=O)NCCSCc1c(F)cccc1Cl)c1ccc2c(c1)OCO2 | 0 | 7 | 6 | -7 | 18* | -1 | 7
Cc1ccc(S(=O)(=O)NCCCc2ccc3c(c2)[C@]2(CCC[C@@H](OCc4ccccc4)[C@@H]2NC(=O)CCc2ccccc2)C(=O)N3Cc2ccccc2)cc1 | 3 | . | 9 | . | -4 | -3 | .
COc1cc(NC(=O)[C@H]2O[C@@H](n3ccc(N)nc3=O)[C@H](O)[C@@H]2O)cc(OC)c1OC | -2 | . | 0 | 1 | 26* | -1 | 20*
Cc1cc2c(cc1C)NC1=C(N2)OC(c2cccc(O)c2)C1=O (configuration not stated) | 0 | -2 | -1 | -4 | 28* | -2 | -10
COc1ccc(OCc2cc(C(=O)N3CCCC(OC)C3)no2)c2ccccc12 (configuration not stated) | -5 | -13 | -7 | -3 | 7 | 3 | .
COc1ccc(CN2C(=O)N3Cc4ccc(C)cc4C3CS2(=O)=O)cc1 (configuration not stated) | 4 | . | -11 | . | -5 | 6 | .
O=C(OCC(=O)c1c[nH]c2ccccc12)c1cccc([N+](=O)[O-])c1 | 1 | -23 | -5 | -5 | 21* | -11 | -2
O=C1C2CC=CCC2C(=O)N1c1ccc(NCCc2ccccc2F)c([N+](=O)[O-])c1 (configuration not stated) | 4 | -1 | 4 | 6 | 17* | -1 | 2
COC(=O)[C@]12C=CCN1[C@@H](c1ccc(Cl)cc1)c1c(c3ccccc3n1S(=O)(=O)c1ccc(C)cc1)C2 | 2 | . | 4 | . | -14 | 26 | .
CC1=C(C(=O)N2CCOCC2)C(c2ccc(O)cc2)NC(=S)N1 (configuration not stated) | -1 | 5 | -20 | -6 | -2 | -12 | .
CCN(CC)c1ccc(/C=N/NC(=O)c2c[nH]c3ccccc23)cc1 | -5 | 8 | 8 | 2 | 24* | 8 | 17
CCOc1cc(/C=N/Nc2nc3ccccc3[nH]2)cc(Br)c1OCC(=O)N(C)C | -6 | 6 | -15 | -3 | 24* | 28 | 21*
Cn1c(Cc2cccs2)nnc1SCC(=O)Nc1ccc2c(c1)OCO2 | -1 | . | 1 | . | -2 | 6 | .
COc1ccc(-c2ncccc2O)cc1 | 3 | 0 | -4 | -4 | 1 | -7 | .
O=C1CCc2cc(S(=O)(=O)N3CCN(Cc4cccc5c4OCO5)CC3)ccc2N1 | 1 | . | -3 | . | 1 | -3 | .
CCOC(=O)c1c(C(=O)OCC)c(C)n(CCc2ccccc2)c1C | -2 | 1 | -3 | 3 | 31* | 0 | 20*
C/C(=N\NC(=O)c1c[nH]c2ccccc12)c1ccc(C)o1 | -5 | -1 | -14 | 0 | 0 | -16 | .
COc1ccccc1Nc1nnc(SCC(=O)NC2CC2)s1 | -2 | 8 | 6 | 1 | 17* | 5 | 2
COC(=O)[C@H](C(C)C)N(CCCc1cn(Cc2ccccc2)nn1)S(=O)(=O)c1ccccc1Br | 2 | . | 0 | . | 4 | -1 | .
CCCCOCCCNC(=O)C[C@@H]1C(=O)N2CCCC3=C2[C@@]1(C(=O)OCC)CCC3 | 0 | . | -4 | . | -1 | 0 | .
COc1cccc(CN2CCNC(=O)C2CC(=O)NCc2cn3ccccc3n2)c1OC (configuration not stated) | 2 | 2 | 5 | 4 | 22* | -5 | -3
Nn1c(SCC(=O)N2CCCCC2)nnc1-c1ccncc1 | -3 | 0 | -6 | 5 | 4 | -4 | .
COc1cccc(CN(C)C(=O)CC2C(=O)NCCN2C2Cc3ccccc3C2)c1 (configuration not stated) | -1 | 10 | -8 | -1 | 1 | -6 | .
O=C(Cc1cn(Cc2ccccc2)c2ccccc12)Nc1ccc(Nc2cccnc2)cc1 | -2 | . | -16 | -8 | 26* | 22 | 28*
O=C(Nc1ccnn1C1CCN(C(=O)c2c(F)cccc2F)CC1)C1CC1 | -3 | -1 | -4 | -7 | -2 | 2 | .
SMILES | LEDGF integ inh | HTRA1 inh | TDP2 absorb | TCR-CD3 inh | SIAE inh | mABHD4 FP | SIAE inh conf
Cc1ccc(C)c(NC(=O)CNS(=O)(=O)c2ccc3[nH]c(=O)oc3c2)c1 | -2 | . | -3 | . | 0 | 8 | .
CC(C)N(Cc1nc2ccccc2c(=O)[nH]1)C(=O)c1ccc(NC(=O)CSc2nnnn2C)cc1 | -2 | -4 | 8 | -2 | 18* | 0 | -4
COc1ccc(C(=O)/C=C2\C(=O)Nc3ccc(Br)cc32)cc1 | 0 | -49 | 0 | -3 | 6 | 12 | .
CC(C(=O)NCc1cccs1)n1cccc1 (configuration not stated) | -2 | 3 | 6 | 2 | 20* | -3 | 2
COC(=O)C1=C(C)N(C)C(=NCc2cccc(C(F)(F)F)c2)NC1c1ccccc1C(F)(F)F (configuration not stated) | -1 | . | -6 | 5 | 6 | 13 | .
O=C(Cn1nc(-c2ccccc2)ccc1=O)NCCc1cccc(F)c1 | -2 | . | 0 | . | 2 | 8 | .
Cc1ccc2occ(/C=N/O)c(=O)c2c1 | 4 | -19 | -1 | -8 | 0 | -4 | .
CCOC(=O)C1CCN(S(=O)(=O)c2ccc3c(c2)CCCN3C(C)=O)CC1 | 0 | -5 | 5 | 7 | 1 | 8 | .
Cn1c(=O)c2c(SCC(=O)Nc3ccccc3F)nc(-c3ccccc3F)nc2n(C)c1=O | 1 | 9 | 11 | 3 | 23* | -2 | 1
CCN(CC)c1ccc(NC(=S)NC(=O)c2cccs2)cc1 | 2 | 6 | -1 | -6 | 17* | 11 | -1
CCC(CC)C(=O)NCCc1ccc(OC)cc1 | -2 | -1 | -6 | -1 | 17* | -4 | 1
CCOC(=O)[C@@]12CCCC3=C1N(CCC3)C(=O)[C@H]2CC(=O)NCc1cccc2ccccc12 | 0 | . | 4 | . | 1 | 0 | .
COC(=O)[C@]12C[C@H](CC(=O)NCc3cccs3)C(=O)N(Cc3cccc4ccccc34)C1=C[C@H](COCc1ccccc1)O[C@@H]2C | -3 | . | 8 | . | -2 | -13 | .
COC(=O)C1CCN(C(=O)C2CC(=O)N(c3ccc(OC)cc3)C2c2ccc(OC)cc2)CC1 (configuration not stated) | 5 | . | 2 | . | 3 | 1 | .
Cc1ccc(C(=O)Nc2cccc(C(=O)N3CCOCC3)c2)cc1 | -4 | -3 | -9 | 10 | 26* | 1 | 4
CC(C)C(=O)Nc1cccc(C(=O)Nc2ccc(S(=O)(=O)Nc3nccs3)cc2)c1 | 1 | -6 | -8 | -6 | 1 | -11 | .
C=CCn1c(COc2ccc(Cl)cc2)nnc1SCC(=O)c1ccccc1 | -1 | . | 0 | . | -2 | -7 | .
